Test results reported in the M2OR odorant receptor database.

Assays:
Conditions in all cases: stereoisomer not certain
OR10A3 (Homo sapiens) = target: T1, OR10A3 (Homo sapiens) (UniProt P58181)
T1 sequence (whole entry): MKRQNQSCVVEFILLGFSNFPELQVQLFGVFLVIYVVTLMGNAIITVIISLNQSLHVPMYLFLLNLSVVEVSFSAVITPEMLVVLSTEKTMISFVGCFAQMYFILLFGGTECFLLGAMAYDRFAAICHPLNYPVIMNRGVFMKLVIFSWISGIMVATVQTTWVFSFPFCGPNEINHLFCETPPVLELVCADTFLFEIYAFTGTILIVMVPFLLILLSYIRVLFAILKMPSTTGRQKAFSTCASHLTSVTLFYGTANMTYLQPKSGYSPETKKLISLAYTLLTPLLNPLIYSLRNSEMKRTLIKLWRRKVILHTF
Procedure, shortened: (§1)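 Transient luciferase assays in mammalian cell lines were common, though methods varied by source. The values come from published papers and their supplementary material, with extra details from the original authors when needed. Responsive refers to a measured signal the original authors judged statistically different from baseline, and non-responsive (inactive) to the remainder.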

OR10A4 (Homo sapiens) = target: T2, OR10A4 (Homo sapiens) (UniProt Q9H209)
T2 sequence (whole entry): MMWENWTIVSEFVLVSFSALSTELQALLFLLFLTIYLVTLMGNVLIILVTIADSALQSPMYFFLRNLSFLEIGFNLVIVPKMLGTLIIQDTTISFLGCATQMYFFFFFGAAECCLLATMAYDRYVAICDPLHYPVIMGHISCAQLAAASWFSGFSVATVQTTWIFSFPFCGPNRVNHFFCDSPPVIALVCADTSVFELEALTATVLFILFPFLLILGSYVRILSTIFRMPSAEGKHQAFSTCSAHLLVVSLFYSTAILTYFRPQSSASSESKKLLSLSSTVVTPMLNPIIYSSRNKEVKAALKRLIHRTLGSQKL
Procedure, shortened: as §1

OR10A5 (Homo sapiens) = target: T3, OR10A5 (Homo sapiens) (UniProt Q9H207)
T3 sequence (whole entry): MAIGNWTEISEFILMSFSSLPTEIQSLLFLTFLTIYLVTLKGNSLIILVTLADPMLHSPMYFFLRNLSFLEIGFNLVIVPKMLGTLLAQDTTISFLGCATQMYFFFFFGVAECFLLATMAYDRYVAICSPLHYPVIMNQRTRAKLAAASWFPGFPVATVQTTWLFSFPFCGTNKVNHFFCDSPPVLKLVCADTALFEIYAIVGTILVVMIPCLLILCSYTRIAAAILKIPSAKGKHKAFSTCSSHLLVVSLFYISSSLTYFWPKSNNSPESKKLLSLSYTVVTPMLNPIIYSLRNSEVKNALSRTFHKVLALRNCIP
Procedure, shortened: as §1

OR10A6 (Homo sapiens) = target: T4, OR10A6 (Homo sapiens) (UniProt Q8NH74)
T4 sequence (whole entry): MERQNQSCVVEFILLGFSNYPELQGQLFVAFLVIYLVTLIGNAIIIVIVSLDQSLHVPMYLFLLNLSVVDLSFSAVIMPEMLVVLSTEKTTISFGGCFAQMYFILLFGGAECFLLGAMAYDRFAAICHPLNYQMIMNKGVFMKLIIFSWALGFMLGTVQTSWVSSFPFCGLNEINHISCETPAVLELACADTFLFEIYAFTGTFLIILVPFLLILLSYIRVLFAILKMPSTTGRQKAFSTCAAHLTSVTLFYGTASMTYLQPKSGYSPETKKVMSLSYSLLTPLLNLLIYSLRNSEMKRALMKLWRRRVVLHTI
Procedure, shortened: as §1

OR10A7 (Homo sapiens) = target: T5, OR10A7 (Homo sapiens) (UniProt Q8NGE5)
T5 sequence (whole entry): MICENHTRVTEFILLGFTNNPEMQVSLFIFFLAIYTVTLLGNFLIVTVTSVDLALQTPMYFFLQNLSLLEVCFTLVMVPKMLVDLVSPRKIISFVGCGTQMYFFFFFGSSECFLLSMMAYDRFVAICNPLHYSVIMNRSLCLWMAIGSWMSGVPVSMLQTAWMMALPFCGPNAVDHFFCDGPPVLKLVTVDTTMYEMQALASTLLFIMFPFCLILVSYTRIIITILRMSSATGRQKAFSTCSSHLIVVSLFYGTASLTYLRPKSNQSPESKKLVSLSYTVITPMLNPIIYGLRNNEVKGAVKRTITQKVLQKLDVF
Procedure, shortened: as §1

OR10AD1 (Homo sapiens) = target: T6, OR10AD1 (Homo sapiens) (UniProt Q8NGE0)
T6 sequence (whole entry): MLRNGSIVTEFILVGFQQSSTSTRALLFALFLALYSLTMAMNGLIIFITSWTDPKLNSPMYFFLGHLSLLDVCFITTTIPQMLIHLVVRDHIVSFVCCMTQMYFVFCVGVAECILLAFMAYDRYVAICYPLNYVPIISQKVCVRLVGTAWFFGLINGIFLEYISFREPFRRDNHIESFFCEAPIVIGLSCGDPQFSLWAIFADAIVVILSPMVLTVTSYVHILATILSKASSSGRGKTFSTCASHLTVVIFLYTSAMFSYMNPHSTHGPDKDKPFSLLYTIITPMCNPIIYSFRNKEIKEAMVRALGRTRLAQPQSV
Procedure, shortened: as §1

OR10AG1 (Homo sapiens) = target: T7, OR10AG1 (Homo sapiens) (UniProt Q8NH19)
T7 sequence (whole entry): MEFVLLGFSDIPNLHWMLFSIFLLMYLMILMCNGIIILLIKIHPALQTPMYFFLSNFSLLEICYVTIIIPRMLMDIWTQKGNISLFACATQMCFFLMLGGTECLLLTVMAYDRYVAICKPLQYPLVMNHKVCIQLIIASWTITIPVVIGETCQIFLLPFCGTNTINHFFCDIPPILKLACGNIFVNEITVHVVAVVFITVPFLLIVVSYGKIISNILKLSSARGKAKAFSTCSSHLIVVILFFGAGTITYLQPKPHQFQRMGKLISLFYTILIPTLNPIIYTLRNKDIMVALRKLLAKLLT
Procedure, shortened: as §1

OR10C1 (Homo sapiens) = target: T8, OR10C1 (Homo sapiens) (UniProt Q96KK4)
T8 sequence (whole entry): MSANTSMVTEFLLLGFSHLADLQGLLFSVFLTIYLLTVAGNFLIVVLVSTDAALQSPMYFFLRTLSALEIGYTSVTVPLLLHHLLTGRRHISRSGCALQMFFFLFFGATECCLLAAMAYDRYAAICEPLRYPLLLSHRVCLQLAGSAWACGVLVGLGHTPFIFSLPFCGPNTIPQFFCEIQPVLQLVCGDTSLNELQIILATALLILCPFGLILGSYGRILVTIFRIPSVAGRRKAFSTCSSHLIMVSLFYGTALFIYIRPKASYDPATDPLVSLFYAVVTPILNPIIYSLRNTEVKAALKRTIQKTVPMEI
Procedure, shortened: as §1

OR10D3 (Homo sapiens) = target: T9, OR10D3 (Homo sapiens) (UniProt Q8NH80)
T9 sequence (whole entry): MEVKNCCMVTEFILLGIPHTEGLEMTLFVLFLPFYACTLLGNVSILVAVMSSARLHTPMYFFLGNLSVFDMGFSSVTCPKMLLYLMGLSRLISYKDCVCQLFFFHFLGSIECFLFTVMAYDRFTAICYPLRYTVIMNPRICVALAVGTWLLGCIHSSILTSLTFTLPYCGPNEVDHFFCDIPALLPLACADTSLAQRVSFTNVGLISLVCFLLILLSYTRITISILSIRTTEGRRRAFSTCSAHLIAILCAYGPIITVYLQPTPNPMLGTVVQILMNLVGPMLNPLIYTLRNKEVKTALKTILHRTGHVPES
Procedure, shortened: as §1

Measured: odorant receptor agonist call;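 further: active if original authors judged signal statistically different from baseline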

CCC1OC(=O)C(O)=C1C (centres undefined)
inactive: OR10A3 (Homo sapiens) | OR10A4 (Homo sapiens) | OR10A5 (Homo sapiens) | OR10A6 (Homo sapiens) | OR10A7 (Homo sapiens) | OR10AD1 (Homo sapiens) | OR10AG1 (Homo sapiens) | OR10C1 (Homo sapiens) | OR10D3 (Homo sapiens)
